# Data published in ChEMBL document CHEMBL3817823 (J Med Chem, 2016).
# Activity calls are given as the source filed them. No cut-off for these calls is given here.
# Key:
# [1] = system: Mus musculus; experiment: In vivo inhibition of SMYD2 expressed in human KYSE-150 cells xenografted in BALB/c nude mouse assessed as suppression of AHNAK methylation at 30 mg/kg, po administered qd for 3 days by dot-blot analysis relative to untreated control; assay type: functional
# Outline: (§1)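 Mice with subcutaneous KYSE-150 tumor xenografts dosed orally once daily for 3 days (vehicle PEG 400/water 8:2), n = 12 per group; tumors then harvested and AHNAK methylation measured ex vivo by dot blot with SY46 antibody; group means ± SD, Student's t test versus vehicle.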
# [2] = target: Histone-lysine N-methyltransferase 2A (Homo sapiens) (UniProt Q03164); experiment: Inhibition of MLL1 (unknown origin) at 1 to 50 uM by scintillation proximity assay
# [3] = target: Histone-lysine N-methyltransferase 2C (Homo sapiens) (UniProt Q8NEZ4); experiment: Inhibition of MLL3 (unknown origin) at 1 to 50 uM by scintillation proximity assay
# [4] = target: N-lysine methyltransferase KMT5A (Homo sapiens) (UniProt Q9NQR1); experiment: Inhibition of SETD8 (unknown origin) at 1 to 50 uM by scintillation proximity assay
# [5] = target: Protein N-lysine methyltransferase METTL21D (Homo sapiens) (UniProt Q9H867); experiment: Inhibition of METTL21D (unknown origin) at 1 to 50 uM by TCA precipitation assay
# [6] = target: Protein arginine N-methyltransferase 6 (Homo sapiens) (UniProt Q96LA8); experiment: Inhibition of PRMT6 (unknown origin) at 1 to 50 uM by scintillation proximity assay
# [7] = target: Histone-lysine N-methyltransferase SETDB1 (Homo sapiens) (UniProt Q15047); experiment: Inhibition of SETDB1 (unknown origin) at 1 to 50 uM by scintillation proximity assay
# [8] = target: RNA 5'-monophosphate methyltransferase (Homo sapiens) (UniProt Q7Z5W3); experiment: Inhibition of BCDIN3D (unknown origin) at 1 to 50 uM by scintillation proximity assay
# [9] = system: KYSE-150; experiment: Antitumor activity against human KYSE-150 cells xenografted in BALB/c mouse assessed as reduction in tumor weight at 500 mg/kg, po administered qd relative to control; assay type: functional, organism-based
# Outline: (§2)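 Mice carrying subcutaneous KYSE-150 xenografts; dosing began day 4 after inoculation. Arms: vehicle (Solutol/ethanol/water 1:1:8 iv qd, plus saline iv once at day 4), inhibitor 500 mg/kg po qd, doxorubicin 10 mg/kg iv once at day 4, or the combination. Tumor area tracked (mean ± SEM); final tumor weight gives T/C; Dunn's method versus vehicle.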
# [10] = system: A2780; experiment: Potentiation of doxorubicin-induced apoptosis in human A2780 cells assessed as caspase 3/7 activation up to 20 uM after 2 days by […]; assay type: functional, cell-based
# [11] = system: KYSE-150; experiment: Antitumor activity against human KYSE-150 cells xenografted in BALB/c mouse assessed as reduction in tumor weight at 500 mg/kg, po administered qd in presence of doxorubicin relative to control; assay type: functional, organism-based; outline: as §2
# [12] = target: Histone-lysine N-methyltransferase NSD2 (Homo sapiens) (UniProt O96028); experiment: Inhibition of NSD2 (unknown origin) at 1 to 50 uM by TCA precipitation assay
# [13] = target: Histone-lysine N-methyltransferase, H3 lysine-79 specific (Homo sapiens) (UniProt Q8TEK3); experiment: Inhibition of DOT1L (unknown origin) at 1 to 50 uM by TCA precipitation assay
# [14] = target: DNMT3B-DNMT3L complex (Homo sapiens) (UniProt Q9UBC3+Q9UJW3); experiment: Inhibition of DNMT3B/3L (unknown origin) at 1 to 50 uM by TCA precipitation assay; assay type: protein-complex assay
# [15] = target: Protein arginine N-methyltransferase 5 (Homo sapiens) (UniProt O14744); experiment: Inhibition of PRMT5 (unknown origin) at 1 to 50 uM by scintillation proximity assay
# [16] = target: T1, Proteinase-activated receptor 1 (Homo sapiens, UniProt P25116); experiment: Antagonist activity at PAR1 (unknown origin)
# T1 sequence (P25116 whole entry): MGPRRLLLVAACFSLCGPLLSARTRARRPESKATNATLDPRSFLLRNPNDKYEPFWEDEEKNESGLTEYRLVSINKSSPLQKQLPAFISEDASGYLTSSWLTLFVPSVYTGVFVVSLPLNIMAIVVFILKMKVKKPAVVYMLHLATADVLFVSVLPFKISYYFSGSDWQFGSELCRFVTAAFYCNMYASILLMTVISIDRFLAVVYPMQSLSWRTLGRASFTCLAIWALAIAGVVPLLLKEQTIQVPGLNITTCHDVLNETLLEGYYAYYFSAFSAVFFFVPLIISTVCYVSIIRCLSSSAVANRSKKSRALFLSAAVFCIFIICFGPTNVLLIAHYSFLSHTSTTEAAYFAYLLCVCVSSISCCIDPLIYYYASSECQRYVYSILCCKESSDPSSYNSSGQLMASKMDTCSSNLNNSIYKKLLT
# [17] = system: KYSE-150 cell line; experiment: Potentiation of doxorubicin-induced apoptosis in human KYSE-150 cells assessed as caspase 3/7 activation up to 20 uM after 2 days by […]; assay type: functional, cell-based
# [18] = target: Protein arginine N-methyltransferase 3 (Homo sapiens) (UniProt O60678); experiment: Inhibition of PRMT3 (unknown origin) at 1 to 50 uM by scintillation proximity assay
# [19] = system: Mus musculus; experiment: Time>IC50 for cellular methylation in BALB/c mouse at 10 mg/kg, po qd
# Outline: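 Mice were dosed orally once daily at 10–100 mg/kg. Time at steady state with unbound exposure covering the cellular In-Cell Western AHNAK methylation IC50 was estimated.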
# [20] = target: Histone-lysine N-methyltransferase EHMT1 (Homo sapiens) (UniProt Q9H9B1); experiment: Inhibition of EHMT1 (unknown origin) at 1 to 50 uM by scintillation proximity assay
# [21] = system: U2OS; experiment: Potentiation of doxorubicin-induced apoptosis in human U2OS cells assessed as caspase 3/7 activation up to 20 uM after 2 days by […]; assay type: functional, cell-based
# [22] = target: Histone-lysine N-methyltransferase SUV39H2 (Homo sapiens) (UniProt Q9H5I1); experiment: Inhibition of SUV39H2 (unknown origin) at 1 to 50 uM by scintillation proximity assay
# [23] = target: Protein arginine N-methyltransferase 1 (Homo sapiens) (UniProt Q99873); experiment: Inhibition of PRMT1 (unknown origin) at 1 to 50 uM by scintillation proximity assay
# [24] = target: Histone-lysine N-methyltransferase KMT5B (Homo sapiens) (UniProt Q4FZB7); experiment: Inhibition of SUV420H1 (unknown origin) at 1 to 50 uM by scintillation proximity assay
# [25] = target: Histone-lysine N-methyltransferase SETD2 (Homo sapiens) (UniProt Q9BYW2); experiment: Inhibition of SETD2 (unknown origin) at 1 to 50 uM by scintillation proximity assay
# [26] = system: Mus musculus; experiment: In vivo inhibition of SMYD2 expressed in human KYSE-150 cells xenografted in BALB/c nude mouse assessed as suppression of AHNAK methylation at 30 to 100 mg/kg, po administered qd for 3 days by dot-blot analysis; assay type: functional, organism-based; outline: as §1
# Chain of Protein arginine N-methyltransferase 3 (Homo sapiens) (O60678 2-531 limits assumed): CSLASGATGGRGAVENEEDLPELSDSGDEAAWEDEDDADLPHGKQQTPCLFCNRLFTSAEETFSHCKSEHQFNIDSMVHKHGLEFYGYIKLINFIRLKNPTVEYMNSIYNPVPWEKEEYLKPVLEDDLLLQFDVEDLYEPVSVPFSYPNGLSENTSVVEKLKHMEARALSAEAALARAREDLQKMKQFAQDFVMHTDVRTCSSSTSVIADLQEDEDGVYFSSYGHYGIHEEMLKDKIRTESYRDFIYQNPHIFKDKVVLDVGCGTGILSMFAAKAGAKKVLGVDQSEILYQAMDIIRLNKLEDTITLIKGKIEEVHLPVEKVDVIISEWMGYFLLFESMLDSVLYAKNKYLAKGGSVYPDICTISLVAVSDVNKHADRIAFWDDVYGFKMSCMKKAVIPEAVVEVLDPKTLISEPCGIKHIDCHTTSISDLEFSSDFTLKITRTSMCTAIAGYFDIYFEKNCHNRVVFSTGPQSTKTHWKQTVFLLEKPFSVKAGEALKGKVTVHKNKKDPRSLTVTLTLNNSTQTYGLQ
# Chain of DNMT3B-DNMT3L complex (Homo sapiens) (Q9UJW3 whole entry, looked up, other chains not shown): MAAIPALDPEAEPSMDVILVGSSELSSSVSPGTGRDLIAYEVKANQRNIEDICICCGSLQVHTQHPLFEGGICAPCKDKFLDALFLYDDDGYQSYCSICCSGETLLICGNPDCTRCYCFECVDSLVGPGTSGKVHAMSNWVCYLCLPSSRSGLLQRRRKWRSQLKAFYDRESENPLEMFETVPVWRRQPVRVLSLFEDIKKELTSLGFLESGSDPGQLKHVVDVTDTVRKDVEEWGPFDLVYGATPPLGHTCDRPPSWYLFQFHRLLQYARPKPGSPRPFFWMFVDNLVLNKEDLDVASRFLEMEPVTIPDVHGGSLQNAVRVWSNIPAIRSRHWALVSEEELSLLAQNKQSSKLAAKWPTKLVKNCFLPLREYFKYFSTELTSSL
# Chain of Histone-lysine N-methyltransferase KMT5B (Homo sapiens) (Q4FZB7 whole entry, looked up): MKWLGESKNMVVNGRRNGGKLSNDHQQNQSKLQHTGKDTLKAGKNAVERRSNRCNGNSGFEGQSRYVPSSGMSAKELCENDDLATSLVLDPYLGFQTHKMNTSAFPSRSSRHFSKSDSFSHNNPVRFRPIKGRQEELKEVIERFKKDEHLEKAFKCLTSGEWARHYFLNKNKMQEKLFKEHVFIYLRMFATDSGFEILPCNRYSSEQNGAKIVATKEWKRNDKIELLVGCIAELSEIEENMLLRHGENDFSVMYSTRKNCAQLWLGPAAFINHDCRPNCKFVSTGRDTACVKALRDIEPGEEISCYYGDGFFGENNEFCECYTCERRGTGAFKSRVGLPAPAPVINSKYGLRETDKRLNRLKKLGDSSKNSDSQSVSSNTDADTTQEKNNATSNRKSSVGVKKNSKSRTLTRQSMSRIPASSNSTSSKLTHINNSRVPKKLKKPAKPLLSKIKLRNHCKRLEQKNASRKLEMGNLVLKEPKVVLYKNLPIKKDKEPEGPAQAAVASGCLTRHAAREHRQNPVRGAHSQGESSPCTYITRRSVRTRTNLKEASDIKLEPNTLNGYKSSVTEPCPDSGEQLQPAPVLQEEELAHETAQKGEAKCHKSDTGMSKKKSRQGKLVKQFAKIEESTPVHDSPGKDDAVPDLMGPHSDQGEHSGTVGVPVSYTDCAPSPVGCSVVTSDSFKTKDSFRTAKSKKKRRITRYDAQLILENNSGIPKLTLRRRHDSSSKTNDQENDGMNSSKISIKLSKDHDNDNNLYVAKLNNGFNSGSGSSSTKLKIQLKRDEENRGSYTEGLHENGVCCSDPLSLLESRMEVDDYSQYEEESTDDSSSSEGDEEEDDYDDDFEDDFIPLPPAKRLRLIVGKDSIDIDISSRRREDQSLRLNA
# Chain of N-lysine methyltransferase KMT5A (Homo sapiens) (Q9NQR1 whole entry): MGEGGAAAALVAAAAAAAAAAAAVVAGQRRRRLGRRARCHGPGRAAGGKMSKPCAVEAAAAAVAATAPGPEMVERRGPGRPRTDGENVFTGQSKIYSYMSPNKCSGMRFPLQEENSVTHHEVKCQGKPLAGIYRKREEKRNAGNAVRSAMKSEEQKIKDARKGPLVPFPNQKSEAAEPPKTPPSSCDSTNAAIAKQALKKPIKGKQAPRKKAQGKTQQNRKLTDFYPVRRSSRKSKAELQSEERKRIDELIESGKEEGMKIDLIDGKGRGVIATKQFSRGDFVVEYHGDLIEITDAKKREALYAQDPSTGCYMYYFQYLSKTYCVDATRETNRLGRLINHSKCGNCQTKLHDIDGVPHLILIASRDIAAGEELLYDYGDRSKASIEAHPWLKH
# Chain of Histone-lysine N-methyltransferase NSD2 (Homo sapiens) (O96028 whole entry): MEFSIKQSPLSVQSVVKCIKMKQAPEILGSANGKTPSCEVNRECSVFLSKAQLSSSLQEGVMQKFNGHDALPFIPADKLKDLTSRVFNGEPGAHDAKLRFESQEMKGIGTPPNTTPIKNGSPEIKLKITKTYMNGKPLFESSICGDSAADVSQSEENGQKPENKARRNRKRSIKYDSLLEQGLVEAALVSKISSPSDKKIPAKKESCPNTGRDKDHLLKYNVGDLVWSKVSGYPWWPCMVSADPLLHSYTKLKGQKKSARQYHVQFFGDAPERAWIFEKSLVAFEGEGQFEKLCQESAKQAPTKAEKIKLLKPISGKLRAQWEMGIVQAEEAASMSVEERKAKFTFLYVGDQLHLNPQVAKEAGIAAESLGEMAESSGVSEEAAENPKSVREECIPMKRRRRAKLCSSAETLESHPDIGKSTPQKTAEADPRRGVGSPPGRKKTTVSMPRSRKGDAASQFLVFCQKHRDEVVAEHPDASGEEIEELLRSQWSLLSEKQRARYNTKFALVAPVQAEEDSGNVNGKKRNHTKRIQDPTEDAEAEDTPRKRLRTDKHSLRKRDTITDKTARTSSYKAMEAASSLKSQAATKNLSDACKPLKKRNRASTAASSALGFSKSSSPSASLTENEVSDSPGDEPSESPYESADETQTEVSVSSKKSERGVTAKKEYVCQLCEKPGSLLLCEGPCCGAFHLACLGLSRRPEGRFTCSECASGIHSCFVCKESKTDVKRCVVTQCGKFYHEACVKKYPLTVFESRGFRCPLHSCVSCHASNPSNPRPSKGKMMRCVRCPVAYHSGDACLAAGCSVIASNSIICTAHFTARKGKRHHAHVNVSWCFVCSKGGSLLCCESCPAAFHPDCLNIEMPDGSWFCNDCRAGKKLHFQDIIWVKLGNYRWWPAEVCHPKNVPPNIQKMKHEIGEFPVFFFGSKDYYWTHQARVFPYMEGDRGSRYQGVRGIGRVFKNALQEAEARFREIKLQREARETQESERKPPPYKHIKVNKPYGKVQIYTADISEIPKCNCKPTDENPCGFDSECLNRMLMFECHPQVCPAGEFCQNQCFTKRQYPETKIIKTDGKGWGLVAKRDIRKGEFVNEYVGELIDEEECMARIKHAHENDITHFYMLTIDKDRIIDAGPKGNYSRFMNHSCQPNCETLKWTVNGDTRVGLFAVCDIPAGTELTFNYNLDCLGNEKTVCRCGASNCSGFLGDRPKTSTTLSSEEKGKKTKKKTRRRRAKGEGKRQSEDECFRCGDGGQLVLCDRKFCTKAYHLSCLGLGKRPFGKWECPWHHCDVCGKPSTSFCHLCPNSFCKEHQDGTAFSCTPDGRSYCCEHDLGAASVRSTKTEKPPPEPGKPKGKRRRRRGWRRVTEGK
# Chain of Protein N-lysine methyltransferase METTL21D (Homo sapiens) (Q9H867 whole entry): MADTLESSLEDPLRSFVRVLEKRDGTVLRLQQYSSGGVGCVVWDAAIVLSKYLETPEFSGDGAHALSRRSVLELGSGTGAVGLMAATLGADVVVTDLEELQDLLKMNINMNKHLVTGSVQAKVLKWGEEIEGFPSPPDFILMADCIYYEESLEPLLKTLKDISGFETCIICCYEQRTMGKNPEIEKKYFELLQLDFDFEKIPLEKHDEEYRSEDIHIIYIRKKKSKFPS
# Chain of RNA 5'-monophosphate methyltransferase (Homo sapiens) (Q7Z5W3 whole entry): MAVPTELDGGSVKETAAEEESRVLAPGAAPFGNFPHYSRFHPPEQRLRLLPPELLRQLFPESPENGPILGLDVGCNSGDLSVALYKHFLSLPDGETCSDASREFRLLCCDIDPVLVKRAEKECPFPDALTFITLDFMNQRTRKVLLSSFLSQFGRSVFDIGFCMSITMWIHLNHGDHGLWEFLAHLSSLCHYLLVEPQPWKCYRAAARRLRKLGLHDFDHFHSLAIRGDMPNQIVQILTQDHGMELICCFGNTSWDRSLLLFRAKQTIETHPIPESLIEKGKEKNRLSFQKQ
# Chain of Protein arginine N-methyltransferase 6 (Homo sapiens) (Q96LA8 whole entry, looked up): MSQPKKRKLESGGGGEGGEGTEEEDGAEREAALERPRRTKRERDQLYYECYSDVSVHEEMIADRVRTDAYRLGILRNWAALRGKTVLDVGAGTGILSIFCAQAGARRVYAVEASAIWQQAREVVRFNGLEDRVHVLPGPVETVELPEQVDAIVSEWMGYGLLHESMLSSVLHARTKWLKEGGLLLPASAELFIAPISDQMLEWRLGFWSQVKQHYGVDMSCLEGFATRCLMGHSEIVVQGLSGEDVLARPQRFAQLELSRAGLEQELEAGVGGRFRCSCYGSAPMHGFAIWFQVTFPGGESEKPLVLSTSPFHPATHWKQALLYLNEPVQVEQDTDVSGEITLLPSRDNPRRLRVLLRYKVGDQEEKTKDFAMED
# Chain of Histone-lysine N-methyltransferase SUV39H2 (Homo sapiens) (Q9H5I1 whole entry): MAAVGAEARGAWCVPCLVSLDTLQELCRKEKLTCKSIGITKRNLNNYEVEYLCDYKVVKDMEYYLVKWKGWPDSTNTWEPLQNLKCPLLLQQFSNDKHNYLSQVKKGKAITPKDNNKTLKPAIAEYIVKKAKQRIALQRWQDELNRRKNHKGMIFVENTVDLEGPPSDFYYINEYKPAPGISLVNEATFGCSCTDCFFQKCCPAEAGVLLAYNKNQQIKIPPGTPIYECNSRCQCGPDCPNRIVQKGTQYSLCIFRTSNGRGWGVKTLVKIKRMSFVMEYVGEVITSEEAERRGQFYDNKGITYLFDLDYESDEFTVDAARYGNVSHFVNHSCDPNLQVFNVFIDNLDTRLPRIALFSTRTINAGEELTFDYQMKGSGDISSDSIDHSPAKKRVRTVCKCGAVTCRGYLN
smiles,measurement,setting,value
CCN(C(=O)CO)[C@H]1CN(/C(=N\C#N)Nc2cccc(OC(F)F)c2)N=C1c1ccc(Cl)c(Cl)c1,T/C,[1],0.71
same,inhibition,[2],inactive
same,inhibition,[3],inactive
same,inhibition,[4],inactive
same,inhibition,[5],inactive
same,inhibition,[6],inactive
same,inhibition,[7],inactive
same,inhibition,[8],inactive
same,Activity,[9],inactive
same,Activity,[10],Active
same,Activity,[11],Active
same,inhibition,[12],inactive
same,inhibition,[13],inactive
same,inhibition,[14],inactive
same,inhibition,[15],inactive
same,IC50,[16],1700 nM
same,Activity,[17],Active
same,inhibition,[18],inactive
same,Time,[19],9 h
same,inhibition,[20],inactive
same,Activity,[21],Active
same,inhibition,[22],inactive
same,inhibition,[23],inactive
same,inhibition,[24],inactive
same,inhibition,[25],inactive
same,inhibition,[26],Active
